Compound activity (PubChem BioAssay)
Shown are actives, neighbours in structure and some others; about 2.3% of the full set was active somewhere.
TRPC6 act: mouse TRPC6 channel activation. B-score at 10 µM. actives 0.13% (n = 310,000). Q61143. AID 2550. HEK293-TRPC6 membrane potential dye fluorescence; hits give high values;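 active = B-score of the integrated fluorescence ratio above library mean plus 3 SD, and starting fluorescence ratio within library mean plus 5 SD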;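 also: higher score means more depolarization so channel activation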
TRPC4 block: TRPC4 (mouse) channel inhibition; Q9QUQ5; HEK293 TRPC4beta/mu-opioid, DAMGO-evoked Fluo4 calcium flux; hits give low values; B-score at 10 µM; actives 0.39% (n = 300,000);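 active = B-score over 3 SD under the library average, no early fluorescence shift, positive overall ratio signal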
Target sequence (Q9QUQ5 whole entry, looked up): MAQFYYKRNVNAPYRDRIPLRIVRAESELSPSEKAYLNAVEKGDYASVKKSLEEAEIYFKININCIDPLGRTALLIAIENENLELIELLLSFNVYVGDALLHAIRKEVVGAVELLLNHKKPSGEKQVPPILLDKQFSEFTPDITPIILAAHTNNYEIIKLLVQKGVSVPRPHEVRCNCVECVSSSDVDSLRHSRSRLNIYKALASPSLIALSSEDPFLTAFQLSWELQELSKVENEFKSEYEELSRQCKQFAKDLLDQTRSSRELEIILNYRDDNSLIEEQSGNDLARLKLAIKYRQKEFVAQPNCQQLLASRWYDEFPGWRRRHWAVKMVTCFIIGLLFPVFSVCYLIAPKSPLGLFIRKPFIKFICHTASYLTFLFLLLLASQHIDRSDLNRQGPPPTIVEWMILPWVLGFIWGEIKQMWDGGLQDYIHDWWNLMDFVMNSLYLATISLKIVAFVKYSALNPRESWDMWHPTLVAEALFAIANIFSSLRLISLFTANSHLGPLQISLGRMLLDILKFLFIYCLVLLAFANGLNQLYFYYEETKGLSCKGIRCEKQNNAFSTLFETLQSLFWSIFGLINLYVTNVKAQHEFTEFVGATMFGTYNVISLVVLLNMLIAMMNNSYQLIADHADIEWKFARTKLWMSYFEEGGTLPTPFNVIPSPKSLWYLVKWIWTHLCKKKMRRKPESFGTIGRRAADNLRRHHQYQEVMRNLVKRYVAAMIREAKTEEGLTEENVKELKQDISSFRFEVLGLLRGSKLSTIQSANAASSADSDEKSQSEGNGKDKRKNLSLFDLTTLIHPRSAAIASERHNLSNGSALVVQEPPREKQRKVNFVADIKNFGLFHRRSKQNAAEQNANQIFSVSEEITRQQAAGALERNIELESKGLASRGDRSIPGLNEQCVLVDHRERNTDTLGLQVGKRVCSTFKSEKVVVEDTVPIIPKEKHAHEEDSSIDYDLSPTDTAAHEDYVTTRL
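test system = HEK293 cells with stable TRPC4beta plus mu-opioid receptor expression | detection = Fluo4 Ca2+ flux fluorescence | read-out = integrated fluorescence ratio relative to baseline, converted to per-well B score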
TRPC4 potent: allosteric potentiators of mouse TRPC4 channel | Q9QUQ5 | HEK293 TRPC4beta/mu-opioid, DAMGO EC20, Fluo-4 Ca2+ flux; hits give high values | B-score at 10 µM | actives 0.42% (n = 310,000) | AID 2227;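 active = B-score of calcium response area above 5 SD of library B-scores, with initial fluorescence ratio within 5 SD of library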;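 also: B-score of integrated fluorescence ratio over time as area under calcium response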
TRPC6 inh: mouse TRPC6 channel inhibition | B-score at 10 µM | AID 2553 | HEK293-TRPC6, membrane potential dye, ACh-evoked depolarization; hits give low values | actives 1.1% (n = 310,000) | Q61143;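 active = B-score under library mean minus 3 SD, initial fluorescence not abnormally high, positive integrated signal ratio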;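 also: B-score derived from integrated fluorescence ratio over the kinetic read; more negative B-score means stronger inhibition of depolarization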
CR mimetic SO: yeast age-related superoxide inhibition as caloric restriction mimetic | AID 2690 | S. cerevisiae aged cells, superoxide DHE fluorescence; hits give low values | superoxide response (% of plate mean), % at 10 µM | actives 0.18% (n = 330,000);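 active = superoxide response under a set limit, about three screen SD below normal, cut at about 65% in these data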;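 also: yeast aged for seven days with compound at 30 °C before DHE staining; 100% = average MFI of all compound-treated wells on the plate with controls excluded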
TRPC4 act: opens the mouse TRPC4 cation channel | Q9QUQ5 | HEK293 TRPC4beta/mu-opioid, Fluo4 calcium fluorescence; hits give high values | actives 0.49% (n = 310,000) | B-score at 10 µM;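 active = B-score above 5 SD of library B-scores, and initial fluorescence ratio not above library mean plus 5 SD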;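 also: positive B-score marks a calcium rise read as TRPC4 activation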
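Technique: kinetic Fluo4 calcium fluorescence; Test system: TRPC4beta and mu-opioid receptor HEK293 stable cells; Measure: B-scored integrated calcium fluorescence ratio; Benchmarks: low control buffer alone, high control maximal DAMGO; Schedule: 45 min room-temperature Fluo4 loading, 110 s read.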
TRPC4 sel inh 2: second check of whether TRPC6 inhibitors also affect mouse TRPC4; actives 42% (n = 920); HEK293 TRPC4/MOR, membrane potential dye fluorescence; channel activated by saturating DAMGO dose; shares compounds with TRPC6 inh; inhibition, % at 10 µM;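 active = compounds whose fluorescence signal differed from control wells by over 3 SD, either direction, in both duplicate plates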
TRPC4 spec: mouse TRPC4 off-target activity of TRPC6 inhibitors | shares compounds with TRPC6 inh | HEK293 TRPC4/mu-opioid, membrane potential fluorescence | activity change, negative = inhibition, % at 10 µM | actives 61% (n = 920) | AID 2777;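 active = rise or fall in signal beyond 3 SD of buffer-only wells in both replicate plates, either sign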;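 also: integrated kinetic ratio of fluorescence range over baseline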
HEK293 MPD ctr 2-1: second counter-screen for TRPC6 inhibitors: parental HEK293 cells; signal change vs control, % at 10 µM; actives 31% (n = 920); parental HEK293 membrane potential dye fluorescence; maximal acetylcholine challenge after compound addition; shares compounds with TRPC6 inh;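 active = membrane potential signal moving either way by over 3 SD of the maximum-effect control, in both duplicate plates, meaning non-specific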
HEK293 MPD ctr-1: counter-screen for TRPC6 inhibitors: effect in parental HEK293 cells; shares compounds with TRPC6 inh; membrane potential signal change, % at 10 µM; parental HEK293 membrane potential dye fluorescence; AID 2780; actives 60% (n = 920);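 active = membrane potential signal shifting up or down by more than 3 SD of buffer-only wells, on both duplicate plates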
HEK293 MPD ctr-2: parental HEK293 nonspecific activity of TRPC6 modulators; actives 51% (n = 2,400); AID 488924; membrane potential signal change, % at 10 µM; shares compounds with TRPC6 inh; membrane potential dye fluorescence;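 active = membrane potential signal moves up or down beyond 5 SD from buffer-only wells, on both duplicate plates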
HEK293 MPD ctr 2-2: parental HEK293 nonspecific activity of TRPC6 modulators, second screen | shares compounds with TRPC6 inh | membrane potential dye fluorescence; after compound, maximal acetylcholine stimulation | inhibition, % at 10 µM | actives 14% (n = 2,400);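 active = membrane potential signal drops by more than 5 SD from the mean control signal, in both duplicate plates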;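 also: plate controls were acetylcholine ECmax control wells for no effect and buffer only wells for full effect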
TRPC4 ctr mod: selectivity of TRPC6 modulators against mouse TRPC4. shares compounds with TRPC6 inh. HEK293 TRPC4/mu-opioid, membrane potential fluorescence. percent change from control (negative = decrease, positive = increase), % at 10 µM. actives 69% (n = 2,400). AID 488927;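 active = membrane potential signal moved up or down beyond 5 SD of buffer control wells, in both duplicate plates, actives on both sides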;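 also: plate controls were assay buffer wells for no effect and DAMGO maximal-effect wells for full effect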
TRPC4/MOR inh 2: second check of whether TRPC6 modulators also affect mouse TRPC4; shares compounds with TRPC6 inh; HEK293 TRPC4/mu-opioid, membrane potential dye fluorescence; stimulated with maximal-effect DAMGO; inhibition, % at 10 µM; actives 55% (n = 2,400); AID 488928;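 active = drop in membrane potential signal beyond 5 SD of the control wells in both duplicate plates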;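 also: TRPC4 counter screen for TRPC6 hits run under conditions tuned for TRPC6 not TRPC4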
TRPC6 inh conf: mouse TRPC6 inhibitor confirmation; shares compounds with TRPC6 inh; HEK293-TRPC6, membrane potential dye, ACh-evoked depolarization; inhibition, % at 10 µM; actives 43% (n = 3,300); AID 488960;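 active = fluorescence ratio falls more than 5 SD below the full-stimulation control mean, in both duplicate runs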;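 also: integrated fluorescence ratio of peak minus minimum over baseline after agonist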
TRPC6 act conf: confirmation of mouse TRPC6 activators; shares compounds with TRPC6 inh; HEK293-TRPC6 membrane potential dye fluorescence, FDSS; activation, % at 10 µM; actives 11% (n = 2,800);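 active = ratio signal rise beyond 5 SD above unstimulated control wells' mean, seen in both duplicate runs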;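 also: plate controls were buffer EC0 wells for no effect and acetylcholine ECmax response for full effect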
Numbers without * were called inactive.

For Cc1noc(NS(=O)(=O)c2ccc(NC(=O)COc3ccc(Cl)cc3Cl)cc2)c1C the results were TRPC6 act inactive, TRPC4 block inactive, TRPC4 potent inactive, TRPC6 inh -5.8*, CR mimetic SO 120, TRPC4 act inactive, HEK293 MPD ctr-2 inactive, HEK293 MPD ctr 2-2 inactive, TRPC4 ctr mod inactive, TRPC4/MOR inh 2 inactive, TRPC6 inh conf inactive and TRPC6 act conf inactive.
CCOc1ccc(N(C(C)C(=O)Nc2ccc(OC)cc2)S(C)(=O)=O)cc1 (stereo not given) was read as TRPC6 act inactive, TRPC4 block inactive, TRPC4 potent inactive, TRPC6 inh -6.4*, CR mimetic SO 99, TRPC4 act inactive, HEK293 MPD ctr-2 inactive, HEK293 MPD ctr 2-2 inactive, TRPC4 ctr mod inactive, TRPC4/MOR inh 2 inactive, TRPC6 inh conf inactive and TRPC6 act conf inactive.
`COc1ccccc1CN1CCN(C(CC(C)C)c2nnnn2Cc2cccs2)CC1` (stereo not given) gave TRPC6 act inactive, TRPC4 block inactive, TRPC4 potent inactive, TRPC6 inh -7.2*, CR mimetic SO 90, TRPC4 act inactive, TRPC4 sel inh 2 9.5%*, TRPC4 spec 47%*, HEK293 MPD ctr 2-1 231%*, HEK293 MPD ctr-1 18%* and TRPC6 inh conf inactive.
`CCOc1c(Cl)cc(CNCC(C)C)cc1OC` gave TRPC6 act inactive, TRPC4 block inactive, TRPC4 potent inactive, TRPC6 inh inactive, CR mimetic SO 98 and TRPC4 act inactive.
COc1ccc(C2(O)CN(c3ccccc3)C3=[N+]2CCS3)cc1OC (stereo not given) was read as TRPC6 act inactive, TRPC4 block inactive, TRPC4 potent inactive, TRPC6 inh inactive, CR mimetic SO 110 and TRPC4 act inactive.
Screening CCOC(=O)N1CCc2c(sc(NC(=O)CN3CCOCC3)c2C(=O)Nc2ccccc2)C1 returned TRPC6 act inactive, TRPC4 block inactive, TRPC4 potent inactive, TRPC6 inh inactive, CR mimetic SO 110 and TRPC4 act inactive.
Screening CC(C)(C)NCc1cc(Cl)ccc1OCc1ccccc1F returned TRPC6 act 18*, TRPC4 block inactive, TRPC4 potent inactive, TRPC6 inh -8.1*, CR mimetic SO 94, TRPC4 act inactive, HEK293 MPD ctr-2 488%*, HEK293 MPD ctr 2-2 inactive, TRPC4 ctr mod 106%*, TRPC4/MOR inh 2 84%*, TRPC6 inh conf 100%* and TRPC6 act conf 152%*.
CCc1ccc(N(C(=O)c2snc(C(N)=O)c2N)C(C(=O)NC2CCCC2)c2ccco2)cc1 (stereo not given) was read as TRPC6 act inactive, TRPC4 block inactive, TRPC4 potent inactive, TRPC6 inh inactive, CR mimetic SO 114 and TRPC4 act inactive.
Screening O=C(Cc1ccccc1)NC1CCSc2ccccc21 (stereo not given) returned TRPC6 act inactive, TRPC4 block inactive, TRPC4 potent inactive, TRPC6 inh inactive, CR mimetic SO 105 and TRPC4 act inactive.
`CCOC(=O)N1CCN(C(=O)CSc2nc3ccccc3c(=O)n2-c2ccccc2)CC1` gave TRPC6 act 17*, TRPC4 block inactive, TRPC4 potent inactive, TRPC6 inh inactive, CR mimetic SO 87, TRPC4 act inactive, HEK293 MPD ctr-2 118%*, HEK293 MPD ctr 2-2 inactive, TRPC4 ctr mod 30%*, TRPC4/MOR inh 2 inactive and TRPC6 act conf 172%*.
Screening O=c1cc(C(F)(F)F)[nH]c2ccc(OC(F)(F)F)cc12 returned TRPC6 act inactive, TRPC4 block inactive, TRPC4 potent inactive, TRPC6 inh -7.1*, CR mimetic SO 120, TRPC4 act inactive, TRPC4 sel inh 2 inactive, TRPC4 spec 23%*, HEK293 MPD ctr 2-1 22%*, HEK293 MPD ctr-1 13%* and TRPC6 inh conf 104%*.
For Cc1cc2c(s1)Nc1ccccc1N=C2N1CCN(C)CC1 the results were TRPC6 act inactive, TRPC4 block inactive, TRPC4 potent inactive, TRPC6 inh -6*, CR mimetic SO 85, TRPC4 act inactive, HEK293 MPD ctr-2 inactive, HEK293 MPD ctr 2-2 inactive, TRPC4 ctr mod inactive, TRPC4/MOR inh 2 inactive, TRPC6 inh conf 58%* and TRPC6 act conf inactive.
Cc1conc1NC(c1cccs1)c1ccc2cccnc2c1O (stereo not given) was read as TRPC6 act inactive, TRPC4 block inactive, TRPC4 potent inactive, TRPC6 inh inactive, CR mimetic SO 98 and TRPC4 act inactive.
For COc1ccc(-c2cc(C(F)(F)F)c(C#N)c(SCC(=O)Nc3ccc(C)cc3)n2)cc1 the results were TRPC6 act inactive, TRPC4 block inactive, TRPC4 potent inactive, TRPC6 inh inactive, CR mimetic SO 97 and TRPC4 act inactive.
